Results on 13 compounds are retold here after ChEMBL document CHEMBL5108018, “Discovery of MDM2-p53 and MDM4-p53 protein-protein interactions small molecule dual inhibitors” (Eur J Med Chem, 2022).

Molecules are shown by their SMILES. Bounds are passed on as bounds.

Assay [1] deals with HCT-116. The experiment in a line: Antiproliferative activity against human HCT-116 cells harboring wild type p53 overexpressing MDM2 assessed as inhibition of cell growth incubated for 48 hrs by MTS assay. Type of assay: functional, cell-based. As to conditions: HCT-116, 48 h. The method in brief:
(§1)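 MTS viability: cells seeded 1×10^4/well (HCT116), 3×10^3/well (SJSA-1, LNCaP), 5×10^3/well (MCF-7), treated ~24 h after plating with DMSO-stock compounds serially diluted in medium (final DMSO ≤0.1%). Ten or more concentrations over 1–100 µM, duplicates, ≥3 independent runs. Exposure 48 h (HCT116), 72 h (MCF-7), 96 h (SJSA-1, LNCaP). MTS 0.5 mg/mL added for 15–30 min, A490. IC50 from four-parameter variable-slope fit.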

The subject of assay [2] is SJSA-1. As to the kind of experiment: Antiproliferative activity against human SJSA-1 cells harboring wild type p53 overexpressing MDM2/4 assessed as inhibition of cell growth incubated for 96 hrs by MTS assay. As to conditions: SJSA-1, 96 h. In kind it is functional, cell-based. The method in brief:
as §1

A word on the IC50: it is the concentration that gives 50% inhibition. `CCOC(=O)C1=NN(c2ccc(Cl)cc2)C2(C(=O)Nc3cc(Cl)ccc32)C1c1cccc(O)c1` (centres undefined): in assay [1], the IC50 was 33.7 µM.

As to `CC(C)(C)N1N=C(C(=O)Nc2ccc(O)cc2)C(c2cccc(Cl)c2F)C12C(=O)Nc1cc(Cl)ccc12` (centres undefined), the IC50 in assay [1] stood at 34.2 µM.

Take `O=C(NCCO)C1=NN(c2ccc(Cl)cc2)C2(C(=O)Nc3cc(Cl)ccc32)C1c1cccc(O)c1` (centres undefined): the IC50 in assay [1] was over 50 µM.

`CCOC(=O)C1=NN(C2CCCCC2)C2(C(=O)Nc3cc(Cl)ccc32)C1c1ccc(Cl)cc1` (centres undefined): the IC50 in assay [1] was determined as 39.1 µM.

For `CCOC(=O)C1=NN(C(C)(C)C)C2(C(=O)Nc3cc(Cl)c(F)cc32)C1c1cccc(Cl)c1F` (centres undefined), in assay [1], the IC50 came to 35.1 µM.

As to `O=C(NCCc1ccc(O)cc1)C1=NN(c2ccc(Cl)cc2)C2(C(=O)Nc3cc(Cl)ccc32)C1c1cccc(O)c1` (centres undefined), in assay [1], the IC50 came out at 27 µM.

On to `CCOC(=O)C1=NN(C(C)(C)C)C2(C(=O)Nc3cc(Cl)ccc32)C1c1cccc(F)c1` (centres undefined), for which, in assay [1], the IC50 was determined as 44.8 µM.

As to `CCOC(=O)C1=NN(C2CCCCC2)C2(C(=O)Nc3cc(Cl)ccc32)C1c1cccc(Cl)c1` (centres undefined), in assay [1], the IC50 worked out at 25.5 µM.

For the compound `CCOC(=O)C1=NN(C(C)(C)C)C2(C(=O)Nc3cc(Cl)c(F)cc32)C1c1cccc(F)c1` (centres undefined), the IC50 in assay [1] worked out at 41.9 µM.

In the case of `O=C(O)C1=NN(C2CCCCC2)C2(C(=O)Nc3cc(Cl)ccc32)C1c1cccc(Cl)c1F` (centres undefined), the IC50 in assay [1] was over 100 µM.

Regarding `CCOC(=O)C1=NN(C2CCCCC2)C2(C(=O)Nc3cc(Cl)ccc32)C1c1cccc(Cl)c1F` (centres undefined), the IC50 was determined as 23.6 µM in assay [1] and 12.6 µM in assay [2].

Regarding `CCOC(=O)C1=NN(C(C)(C)C)C2(C(=O)Nc3cc(Cl)ccc32)C1c1cccc(Cl)c1F` (centres undefined), the IC50 in assay [1] is 32.1 µM.

Take `CCOC(=O)C1=NN(c2ccccc2)C2(C(=O)Nc3cc(Cl)ccc32)C1c1cccc(F)c1` (centres undefined): the IC50 in assay [1] stood at 29.9 µM.
